Assay results: ChEMBL document CHEMBL1155540, “The discovery and SAR of indoline-3-carboxamides--a new series of 5-HT6 antagonists” (Bioorg Med Chem Lett, 2010)

Assays:
[1] = target: 5-hydroxytryptamine receptor 6 (Homo sapiens, UniProt P50406); assay: Displacement of [3H]LSD from human 5HT6 receptor expressed in CHO cells
[2] = target: Voltage-gated inwardly rectifying potassium channel KCNH2 (Homo sapiens, UniProt Q12809); assay: Displacement of [3H]dofetolide from human ERG channel in HEK293 cells; assay type: cell-based
Summary of the method: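 Affinity for cardiac K+ channel determined by displacement of tritiated dofetolide in membrane homogenate from HEK-293 cells expressing hERG channel; reported as pKi.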

[3] = Intrinsic clearance in human liver microsome measured per mg of protein; assay type: ADME; settings: liver microsomes
[4] = Intrinsic clearance in rat liver microsome measured per mg of protein; assay type: ADME; settings: liver microsomes
Hepatocyte [5] = assay: Intrinsic clearance in human hepatocytes; assay type: ADME, cell-based, Liver
Hepatocyte [6] = assay: Intrinsic clearance in rat hepatocytes; assay type: ADME, cell-based, Liver
[7] = Permeability from apical to basolateral side of the human Caco-2 membrane; assay type: ADME, cell-based; settings: read-out: permeability
[8] = Permeability from basolateral to apical side of the human Caco-2 membrane; assay type: ADME, cell-based; settings: read-out: permeability
[9] = Elimination half life in Wistar rat at 1 mg/kg, iv; assay type: ADME, organism-based; design: dose 1 mg/kg, route intravenous; settings: in vivo, read-out: beta t1/2 (converted)
Summary of the method: (§1)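 Male Wistar rats dosed 1 mg/kg iv or 10 mg/kg po; vehicle 5% DMA / 95% saline. Plasma pharmacokinetic parameters derived and given as mean with SD.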

[10] = Volume of distribution at steady state in Wistar rat at 1 mg/kg, iv; assay type: ADME, organism-based; design: dose 1 mg/kg, route intravenous; settings: in vivo, read-out: Vdss
Summary of the method: as §1

[11] = Clearance in Wistar rat at 1 mg/kg, iv; assay type: ADME, organism-based; design: dose 1 mg/kg, route intravenous; settings: in vivo
Summary of the method: as §1

[12] = Oral bioavailability in Wistar rat at 10 mg/kg; assay type: ADME, organism-based; settings: in vivo
Summary of the method: as §1

[13] = Plasma protein binding in rat; settings: read-out: PPB (converted)
Homo sapiens = species on record: Homo sapiens; assay: Plasma protein binding in human; settings: read-out: PPB (converted)

Chain of 5-hydroxytryptamine receptor 6 (P50406 whole entry): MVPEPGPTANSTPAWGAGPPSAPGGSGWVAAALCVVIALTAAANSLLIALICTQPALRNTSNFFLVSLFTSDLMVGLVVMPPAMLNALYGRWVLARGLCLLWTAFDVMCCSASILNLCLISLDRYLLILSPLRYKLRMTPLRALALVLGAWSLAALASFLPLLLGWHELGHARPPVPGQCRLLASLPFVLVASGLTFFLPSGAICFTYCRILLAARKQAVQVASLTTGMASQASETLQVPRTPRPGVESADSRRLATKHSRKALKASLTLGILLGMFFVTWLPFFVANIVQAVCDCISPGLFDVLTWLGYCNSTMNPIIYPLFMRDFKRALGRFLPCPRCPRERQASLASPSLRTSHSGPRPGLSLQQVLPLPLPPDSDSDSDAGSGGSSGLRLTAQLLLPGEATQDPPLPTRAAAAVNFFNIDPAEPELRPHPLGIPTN
Chain of Voltage-gated inwardly rectifying potassium channel KCNH2 (Q12809 whole entry): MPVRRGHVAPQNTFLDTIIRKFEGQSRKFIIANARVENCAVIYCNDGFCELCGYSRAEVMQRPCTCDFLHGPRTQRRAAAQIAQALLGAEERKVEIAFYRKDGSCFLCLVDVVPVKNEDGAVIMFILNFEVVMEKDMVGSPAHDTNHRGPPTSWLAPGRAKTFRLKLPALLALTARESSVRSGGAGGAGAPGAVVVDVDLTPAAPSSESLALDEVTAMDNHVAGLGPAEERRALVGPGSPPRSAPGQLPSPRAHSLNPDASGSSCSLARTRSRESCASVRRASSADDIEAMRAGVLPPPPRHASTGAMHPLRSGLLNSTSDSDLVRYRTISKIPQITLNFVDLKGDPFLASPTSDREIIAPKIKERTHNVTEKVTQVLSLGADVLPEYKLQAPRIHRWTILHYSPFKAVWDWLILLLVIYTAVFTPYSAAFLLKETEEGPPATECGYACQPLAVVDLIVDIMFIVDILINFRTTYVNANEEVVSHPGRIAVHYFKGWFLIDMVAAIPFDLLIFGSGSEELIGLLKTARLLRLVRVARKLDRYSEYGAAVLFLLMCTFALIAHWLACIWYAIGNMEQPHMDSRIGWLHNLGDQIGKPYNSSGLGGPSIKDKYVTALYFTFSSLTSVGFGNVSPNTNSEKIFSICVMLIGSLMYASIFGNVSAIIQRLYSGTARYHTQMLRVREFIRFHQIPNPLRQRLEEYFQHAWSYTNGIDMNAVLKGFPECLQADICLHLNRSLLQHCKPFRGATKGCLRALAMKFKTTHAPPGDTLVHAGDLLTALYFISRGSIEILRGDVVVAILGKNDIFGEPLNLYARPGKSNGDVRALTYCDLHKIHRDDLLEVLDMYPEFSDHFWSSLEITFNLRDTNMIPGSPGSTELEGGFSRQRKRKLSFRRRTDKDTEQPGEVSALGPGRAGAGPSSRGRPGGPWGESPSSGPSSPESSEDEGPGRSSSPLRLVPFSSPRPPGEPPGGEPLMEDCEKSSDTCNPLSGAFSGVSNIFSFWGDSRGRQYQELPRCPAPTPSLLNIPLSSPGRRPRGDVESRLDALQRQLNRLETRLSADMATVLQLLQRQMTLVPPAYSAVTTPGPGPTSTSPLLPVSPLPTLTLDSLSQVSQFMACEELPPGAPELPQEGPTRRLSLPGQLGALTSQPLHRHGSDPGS

SMILES	Ki [1] [µM]	further results
COc1cc(C)c(S(=O)(=O)N2CC(C(=O)N(C)C3CCN(C)CC3)c3ccccc32)c(C)c1C (racemic)	0.1	
CN1CCC(N(C)C(=O)C2CN(S(=O)(=O)c3ccccc3)c3ccccc32)CC1 (racemic)	0.316	
COc1ccc(S(=O)(=O)N2CC(C(=O)N(C)C3CCN(C)CC3)c3ccccc32)c(C)c1C (racemic)	0.1	
CN1CCC(N(C)C(=O)C2CN(S(=O)(=O)c3ccc(-c4ccccc4)cc3)c3ccccc32)CC1 (racemic)	0.126	
COc1ccc(S(=O)(=O)N2CC(C(=O)N3CC(N)C3)c3ccccc32)c2ccccc12 (racemic)	0.158	
COc1ccc(S(=O)(=O)N2C[C@H](C(=O)N3CCCNCC3)c3ccccc32)c2ccccc12		Ki [2]: 1.26 µM; microsomal CLint [3]: 69 µL/min/mg; microsomal CLint [4]: 105 µL/min/mg; CL (Hepatocyte [5]): 7 µL/min; CL (Hepatocyte [6]): 11 µL/min; Papp A→B [7]: < 2.2 ×10⁻⁶ cm/s; Papp B→A [8]: 4.7 ×10⁻⁶ cm/s; half-life [9]: 1.9 h; Vd [10]: 1.9 L/kg; clearance [11]: 16.5 mL/min/kg; bioavailability [12]: 23.5%; fraction unbound [13]: 0.029; fraction unbound (Homo sapiens): 0.006
COc1ccc(S(=O)(=O)N2CC(C(=O)NC3CC4CCC(C3)N4C)c3ccccc32)c2ccccc12 (racemic)	0.0316	
CN1CCC(N(C)C(=O)C2CN(S(=O)(=O)c3cccs3)c3ccccc32)CC1 (racemic)	0.316	
CCN(CC)CCCNC(=O)C1CN(S(=O)(=O)c2ccc(OC)c3ccccc23)c2ccccc21 (racemic)	0.0794	
CN1CCC(N(C)C(=O)C2CN(S(=O)(=O)c3cccc4nsnc34)c3ccccc32)CC1 (racemic)	0.126	
Cc1cnc2c(S(=O)(=O)N3CC(C(=O)N(C)C4CCN(C)CC4)c4ccccc43)cccc2c1 (racemic)	0.316	
COc1ccc(S(=O)(=O)N2CC(C(=O)N3CC(CN)C3)c3ccccc32)c2ccccc12 (racemic)	0.0794	

Continued, in another order:

Ki [1] [µM]	SMILES	further results
0.0251	CN1CCC(N(C)C(=O)C2CN(S(=O)(=O)c3cccc(C(F)(F)F)c3)c3ccccc32)CC1 (racemic)	
0.0501	COc1ccc(S(=O)(=O)N2CC(C(=O)NC3CCN(Cc4ccccc4)CC3)c3ccccc32)c2ccccc12 (racemic)	
0.0251	CN1CCC(N(C)C(=O)C2CN(S(=O)(=O)c3ccc(C(F)(F)F)cc3)c3ccccc32)CC1 (racemic)	
0.0501	CN1CCC(N(C)C(=O)C2CN(S(=O)(=O)c3ccc4c(c3)OCCO4)c3ccccc32)CC1 (racemic)	
0.0631	Cc1c(S(=O)(=O)N2CC(C(=O)N(C)C3CCN(C)CC3)c3ccccc32)sc2ccc(Cl)cc12 (racemic)	
0.00794	COc1ccc(S(=O)(=O)N2CC(C(=O)N3CCNCC3)c3ccccc32)c2ccccc12 (racemic)	
0.02	CN1CCC(N(C)C(=O)C2CN(S(=O)(=O)c3ccc(OC(F)(F)F)cc3)c3ccccc32)CC1 (racemic)	
0.0316	CN1CCC(N(C)C(=O)C2CN(S(=O)(=O)c3cccc4ccccc34)c3ccccc32)CC1 (racemic)	
0.0316	CN1CCC(N(C)C(=O)C2CN(S(=O)(=O)c3cccc(-c4ccccc4)c3)c3ccccc32)CC1 (racemic)	
0.0794	COc1ccc(S(=O)(=O)N2CC(C(=O)NCCCn3ccnc3)c3ccccc32)c2ccccc12 (racemic)	
0.0316	COc1ccc(S(=O)(=O)N2CC(C(=O)NCCCN3CCOCC3)c3ccccc32)c2ccccc12 (racemic)	
0.0251	CN1CCC(N(C)C(=O)C2CN(S(=O)(=O)c3ccc4ccccc4c3)c3ccccc32)CC1 (racemic)	
0.0631	COc1cccc(N2CCN(C(=O)C3CN(S(=O)(=O)c4ccc(OC)c5ccccc45)c4ccccc43)CC2)c1 (racemic)	
0.00126	COc1ccc(S(=O)(=O)N2CC(C(=O)N3CCCNCC3)c3ccccc32)c2ccccc12 (racemic)	
0.00501	CN1CCC(N(C)C(=O)C2CN(S(=O)(=O)c3cccc4c(Cl)cccc34)c3ccccc32)CC1 (racemic)	
0.02	CCN(CC)CCNC(=O)C1CN(S(=O)(=O)c2ccc(OC)c3ccccc23)c2ccccc21 (racemic)	
0.00794	COc1ccc(S(=O)(=O)N2CC(C(=O)N(C)C3CCN(C)CC3)c3ccccc32)c2ccccc12 (racemic)	
0.0251	COc1ccc(S(=O)(=O)N2CC(C(=O)NC3CCN(C)CC3)c3ccccc32)c2ccccc12 (racemic)	
